# Experiments:
# Assay type in all cases: functional
# CCRF-CEM = experiment: Growth inhibition of human CCRF-CEM cells assessed as growth percentage at 10 uM incubated for 48 hrs by sulforhodamine B assay relative to control; settings: read-out: Activity
# In short: (§1)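 NCI-60 one-dose screen: cells in RPMI 1640 with 5% FBS and 2 mM L-glutamine, plated at 5,000–40,000 cells/well and preincubated 24 h at 37 °C, 5% CO2. Compound is added from a DMSO stock to a final 10 µM and incubated 48 h. Cells are TCA-fixed and stained with sulforhodamine B, read at 515 nm. Output is % growth versus untreated control, with a time-zero plate.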
# A549 = experiment: Growth inhibition of human A549/ATCC cells assessed as growth percentage at 10 uM incubated for 48 hrs by sulforhodamine B assay relative to control; settings: A549, 48 h, read-out: Activity; in short: as §1
# RPMI-8226 = experiment: Growth inhibition of human RPMI8226 cells assessed as growth percentage at 10 uM incubated for 48 hrs by sulforhodamine B assay relative to control; settings: RPMI-8226, 48 h, read-out: Activity
# In short: (§2)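 NCI-60 single-dose screen. Cells were grown in RPMI 1640 with 5% FBS and 2 mM L-glutamine and plated at 5,000–40,000 cells/well. After an overnight preincubation at 37 °C in 5% CO2, compound was added at a final 10 µM from a DMSO stock, with DMSO/PBS controls. After 48 h, cells were TCA-fixed and stained with 0.4% SRB, and absorbance was read at 515 nm. Growth is given as a percentage of untreated control.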
# MOLT-4 = experiment: Growth inhibition of human MOLT4 cells assessed as growth percentage at 10 uM incubated for 48 hrs by sulforhodamine B assay relative to control; settings: MOLT-4, 48 h, read-out: Activity
# In short: (§3)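 NCI-60 one-dose screen. Cells in RPMI 1640 with 5% FBS and 2 mM L-glutamine, seeded at 5,000–40,000 cells/well according to doubling time, and preincubated overnight at 37 °C, 5% CO2. A time-zero plate was TCA-fixed at drug addition. Compound from DMSO stock, final 10 µM, 48 h; DMSO vehicle controls. Fixation with TCA, 10% final (16% for suspension cells). SRB stain, Tris solubilization, A515. Result given as % growth versus untreated cells.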
# HOP-62 = experiment: Growth inhibition of human HOP62 cells assessed as growth percentage at 10 uM incubated for 48 hrs by sulforhodamine B assay relative to control; settings: HOP-62, 48 h, read-out: Activity; in short: as §3
# HOP-92 = experiment: Growth inhibition of human HOP92 cells assessed as growth percentage at 10 uM incubated for 48 hrs by sulforhodamine B assay relative to control; settings: HOP-92, 48 h, read-out: Activity; in short: as §3
# COLO 205 = experiment: Growth inhibition of human COLO205 cells assessed as growth percentage at 10 uM incubated for 48 hrs by sulforhodamine B assay relative to control; settings: COLO 205, 48 h, read-out: Activity; in short: as §1
# HCT-116 = experiment: Growth inhibition of human HCT116 cells assessed as growth percentage at 10 uM incubated for 48 hrs by sulforhodamine B assay relative to control; settings: HCT-116, 48 h, read-out: Activity; in short: as §1
# HCT-15 = experiment: Growth inhibition of human HCT15 cells assessed as growth percentage at 10 uM incubated for 48 hrs by sulforhodamine B assay relative to control; settings: HCT-15, 48 h, read-out: Activity; in short: as §1
# HT-29 = experiment: Growth inhibition of human HT-29 cells assessed as growth percentage at 10 uM incubated for 48 hrs by sulforhodamine B assay relative to control; settings: HT-29, 48 h, read-out: Activity; in short: as §3
# KM12 = experiment: Growth inhibition of human KM12 cells assessed as growth percentage at 10 uM incubated for 48 hrs by sulforhodamine B assay relative to control; settings: KM12, 48 h, read-out: Activity; in short: as §3
# SW-620 = experiment: Growth inhibition of human SW620 cells assessed as growth percentage at 10 uM incubated for 48 hrs by sulforhodamine B assay relative to control; settings: SW-620, 48 h, read-out: Activity; in short: as §2
# SNB-19 = experiment: Growth inhibition of human SNB19 cells assessed as growth percentage at 10 uM incubated for 48 hrs by sulforhodamine B assay relative to control; settings: SNB-19, 48 h, read-out: Activity; in short: as §2
# SNB-75 = experiment: Growth inhibition of human SNB75 cells assessed as growth percentage at 10 uM incubated for 48 hrs by sulforhodamine B assay relative to control; settings: SNB-75, 48 h, read-out: Activity; in short: as §2
# LOX IMVI = experiment: Growth inhibition of human LOXIMVI cells assessed as growth percentage at 10 uM incubated for 48 hrs by sulforhodamine B assay relative to control; settings: read-out: Activity; in short: as §3
# Malme-3M = experiment: Growth inhibition of human MALME-3M cells assessed as growth percentage at 10 uM incubated for 48 hrs by sulforhodamine B assay relative to control; settings: read-out: Activity; in short: as §3
# SK-MEL-2 = experiment: Growth inhibition of human SK-MEL-2 cells assessed as growth percentage at 10 uM incubated for 48 hrs by sulforhodamine B assay relative to control; settings: SK-MEL-2, 48 h, read-out: Activity; in short: as §2
# OVCAR-5 = experiment: Growth inhibition of human OVCAR5 cells assessed as growth percentage at 10 uM incubated for 48 hrs by sulforhodamine B assay relative to control; settings: OVCAR-5, 48 h, read-out: Activity; in short: as §2
# A498 = experiment: Growth inhibition of human A498 cells assessed as growth percentage at 10 uM incubated for 48 hrs by sulforhodamine B assay relative to control; settings: A498, 48 h, read-out: Activity; in short: as §1
# TK-10 = experiment: Growth inhibition of human TK10 cells assessed as growth percentage at 10 uM incubated for 48 hrs by sulforhodamine B assay relative to control; settings: TK-10, 48 h, read-out: Activity; in short: as §2
# MCF7 = experiment: Growth inhibition of human MCF7 cells assessed as growth percentage at 10 uM incubated for 48 hrs by sulforhodamine B assay relative to control; settings: MCF7, 48 h, read-out: Activity; in short: as §3
# MDA-MB-231 = experiment: Growth inhibition of human MDA-MB-231 cells assessed as growth percentage at 10 uM incubated for 48 hrs by sulforhodamine B assay relative to control; settings: MDA-MB-231, 48 h, read-out: Activity; in short: as §3
# Hs-578T = experiment: Growth inhibition of human Hs 578T cells assessed as growth percentage at 10 uM incubated for 48 hrs by sulforhodamine B assay relative to control; settings: read-out: Activity; in short: as §3
# BT-549 = experiment: Growth inhibition of human BT549 cells assessed as growth percentage at 10 uM incubated for 48 hrs by sulforhodamine B assay relative to control; settings: BT-549, 48 h, read-out: Activity; in short: as §1
# T47D = experiment: Growth inhibition of human T47D cells assessed as growth percentage at 10 uM incubated for 48 hrs by sulforhodamine B assay relative to control; settings: read-out: Activity; in short: as §2
# MDA-MB-468 = experiment: Growth inhibition of human MDA-MB-468 cells assessed as growth percentage at 10 uM incubated for 48 hrs by sulforhodamine B assay relative to control; settings: MDA-MB-468, 48 h, read-out: Activity; in short: as §3
Compound,growth at 10 µM (CCRF-CEM) [%],growth at 10 µM (A549) [%],growth at 10 µM (RPMI-8226) [%],growth at 10 µM (MOLT-4) [%],growth at 10 µM (HOP-62) [%],growth at 10 µM (HOP-92) [%],growth at 10 µM (COLO 205) [%],growth at 10 µM (HCT-116) [%],growth at 10 µM (HCT-15) [%],growth at 10 µM (HT-29) [%],growth at 10 µM (KM12) [%],growth at 10 µM (SW-620) [%],growth at 10 µM (SNB-19) [%],growth at 10 µM (SNB-75) [%],growth at 10 µM (LOX IMVI) [%],growth at 10 µM (Malme-3M) [%],growth at 10 µM (SK-MEL-2) [%],growth at 10 µM (OVCAR-5) [%],growth at 10 µM (A498) [%],growth at 10 µM (TK-10) [%],also measured
CC1=C(C(=O)OC(C)C)C(c2ccc3c(c2)OCO3)NC(=O)N1 (racemic),113,106,101,108,117,111,124,96.4,99.7,103,106,109,93.6,105,96.3,99.6,108,103,104,98.8,growth at 10 µM (MCF7): 96.5%; growth at 10 µM (MDA-MB-231): 104%; growth at 10 µM (Hs-578T): 102%; growth at 10 µM (BT-549): 93.7%; growth at 10 µM (T47D): 101%; growth at 10 µM (MDA-MB-468): 104%
CC1=C(C(=O)OC(C)C)C(c2ccc3c(c2)OCO3)NC(=S)N1 (racemic),105,104,87.7,110,119,96.6,123,95.6,100,103,108,107,95.5,95.2,97.3,95.9,102,105,109,98,growth at 10 µM (MCF7): 98.7%; growth at 10 µM (MDA-MB-231): 101%; growth at 10 µM (Hs-578T): 97.3%; growth at 10 µM (BT-549): 96%; growth at 10 µM (T47D): 91.4%; growth at 10 µM (MDA-MB-468): 115%
CC1=C(C(=O)OCC(C)C)C(c2ccc3c(c2)OCO3)NC(=O)N1 (racemic),104,109,99.9,109,114,102,119,105,101,105,104,113,107,100,96.5,99.8,104,104,121,99.4,growth at 10 µM (MCF7): 101%; growth at 10 µM (MDA-MB-231): 106%; growth at 10 µM (Hs-578T): 118%; growth at 10 µM (BT-549): 99.4%; growth at 10 µM (T47D): 97.5%; growth at 10 µM (MDA-MB-468): 100%
CC1=C(C(=O)OCC(C)C)C(c2ccc3c(c2)OCO3)NC(=S)N1 (racemic),101,99,84,89.1,121,103,123,101,100,106,99.1,115,103,94.1,96.3,105,101,105,121,101,growth at 10 µM (MCF7): 98.6%; growth at 10 µM (MDA-MB-231): 118%; growth at 10 µM (Hs-578T): 101%; growth at 10 µM (BT-549): 95%; growth at 10 µM (T47D): 81.9%; growth at 10 µM (MDA-MB-468): 94.6%

# From ChEMBL document CHEMBL4406880, “Design, synthesis, and bioactivity of dihydropyrimidine derivatives as kinesin spindle protein inhibitors” (Bioorg Med Chem, 2019)
